According to ChEMBL document CHEMBL4613246, “Antimycobacterial Rufomycin Analogues from Streptomyces atratus Strain MJM3502” (J Nat Prod, 2020):
Starred links: 1 amine or outer side, 2 acyl side, 3 side chain; linkers in the order of their positions; H or OH if unused. Non-standard residues stand in square brackets, D forms with d. Residues, ends and D or L forms follow the SMILES beside them. Trp(1-CMe2(2S-oxiranyl)) = CC(C)([C@H]1CO1)n1cc(C[C@H](N)C(=O)O)c2ccccc21; Trp(1-(1,1-Me2-allyl)) = C=CC(C)(C)n1cc(C[C@H](N)C(=O)O)c2ccccc21; X3 = CC(C)([C@H](O)CCl)n1cc(C[C@H](N[*:1])C(=O)[*:2])c2ccccc21; Tyr(3-NO2) = N[C@@H](Cc1ccc(O)c([N+](=O)[O-])c1)C(=O)O; X1 = COC(OC)C(C)C[C@@H](C(=O)[*:2])N(C)[*:1]; X2 = C[C@H](CO)C[C@@H](C(=O)[*:2])N(C)[*:1]; Gly(E-crotyl) = C/C=C/C[C@H](N)C(=O)O; NMeL = CN[C@@H](CC(C)C)C(=O)O

Legend:
[1] = test system: Mycobacterium tuberculosis; experiment: Bactericidal activity against Mycobacterium tuberculosis H37Rv harboring LuxAB gene assessed as reduction in microbial growth by measuring reduction in relative luminescence units after 7 days by luminometric method; assay type: functional; conditions: 168 h
Outline: (§1)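 Viability was read from an H37Rv luminescent reporter strain carrying plasmid pMV306hsp+LuxAB+G13+CDE. It was incubated with compound for two weeks, with luminescence read on days 7 and 14.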

[2] = test system: Mycobacterium tuberculosis; experiment: Bactericidal activity against Mycobacterium tuberculosis H37Rv harboring LuxAB gene assessed as reduction in microbial growth by measuring reduction in relative luminescence units after 14 days by luminometric method; assay type: functional; conditions: 336 h; outline: as §1

Row | SMILES | MBC [1] [µM] | MBC [2] [µM]
1 | C/C=C/C[C@@H]1NC(=O)[C@H](CC(C)C)N2C(=O)[C@H](CC(C)[C@H]2O)N(C)C(=O)[C@H](C)NC(=O)[C@H](Cc2ccc(O)c([N+](=O)[O-])c2)NC(=O)[C@H](CC(C)C)N(C)C(=O)[C@H](Cc2cn(C(C)(C)[C@H]3CO3)c3ccccc23)NC1=O (some centres undefined) | > 10 | 0.88
2 | C/C=C/C[C@@H]1NC(=O)[C@H](CC(C)C)N2C(=O)[C@H](C[C@@H](C)[C@H]2O)N(C)C(=O)[C@H](C)NC(=O)[C@H](Cc2ccc(O)c([N+](=O)[O-])c2)NC(=O)[C@H](CC(C)C)N(C)C(=O)[C@H](Cc2cn(C(C)(C)[C@H](O)CO)c3ccccc23)NC1=O | > 10 | 0.58
3 | C/C=C/C[C@@H]1NC(=O)[C@H](CC(C)C)N2C(=O)[C@H](C[C@](C)(O)[C@H]2O)N(C)C(=O)[C@H](C)NC(=O)[C@H](Cc2ccc(O)c([N+](=O)[O-])c2)NC(=O)[C@H](CC(C)C)N(C)C(=O)[C@H](Cc2cn(C(C)(C)[C@H]3CO3)c3ccccc23)NC1=O | > 10 | 4.6
4 | NNC(=O)c1ccncc1 [ISONIAZID] | 0.99 | 4
5 | C/C=C/C[C@@H]1NC(=O)[C@H](CC(C)C)NC(=O)[C@H](CC(C)C)N(C)C(=O)[C@H](C)NC(=O)[C@H](Cc2ccc(O)c([N+](=O)[O-])c2)NC(=O)[C@H](CC(C)C)N(C)C(=O)[C@H](Cc2cn(C(C)(C)[C@H](O)CCl)c3ccccc23)NC1=O (cyclo(A[NMeL]L[Gly(E-crotyl)][X3][NMeL][Tyr(3-NO2)])) | > 10 | 3.1
6 | C=CC(C)(C)n1cc(C[C@@H]2NC(=O)[C@H](C/C=C/C)NC(=O)[C@H](CC(C)C)NC(=O)[C@H](CC(C)C)N(C)C(=O)[C@H](C)NC(=O)[C@H](Cc3ccc(O)cc3)NC(=O)[C@H](CC(C)C)N(C)C2=O)c2ccccc21 (HELM PEPTIDE1{A.[meL].L.[C/C=C/C[C@H](N[*:1])C(=O)[*:2]].[C=CC(C)(C)n1cc(C[C@H](N[*:1])C(=O)[*:2])c2ccccc21].[meL].Y}$PEPTIDE1,PEPTIDE1,1:R1-7:R2$$$V2.0) | > 10 | 5.2
7 | C/C=C/C[C@@H]1NC(=O)[C@H](CC(C)C)NC(=O)[C@H](CC(C)C)N(C)C(=O)[C@H](C)NC(=O)[C@H](Cc2ccc(O)c([N+](=O)[O-])c2)NC(=O)[C@H](CC(C)C)NC(=O)[C@H](Cc2cn(C(C)(C)[C@H]3CO3)c3ccccc23)NC1=O (cyclo(A[NMeL]L[Gly(E-crotyl)][Trp(1-CMe2(2S-oxiranyl))]L[Tyr(3-NO2)])) | > 10 | 2.2
8 | C/C=C/C[C@@H]1NC(=O)[C@H](CC(C)C)NC(=O)[C@H](CC(C)C(OC)OC)N(C)C(=O)[C@H](C)NC(=O)[C@H](Cc2ccc(O)c([N+](=O)[O-])c2)NC(=O)[C@H](CC(C)C)N(C)C(=O)[C@H](Cc2cn(C(C)(C)[C@H]3CO3)c3ccccc23)NC1=O (stereo partly drawn) (cyclo(A[X1]L[Gly(E-crotyl)][Trp(1-CMe2(2S-oxiranyl))][NMeL][Tyr(3-NO2)])) | > 10 | 1.1
9 | C/C=C/C[C@@H]1NC(=O)[C@H](CC(C)C)NC(=O)[C@H](CC(C)C)N(C)C(=O)[C@H](C)NC(=O)[C@H](Cc2ccc(O)c([N+](=O)[O-])c2)NC(=O)[C@H](CC(C)C)N(C)C(=O)[C@H](Cc2cn(C(C)(C)[C@H]3CO3)c3ccccc23)NC1=O (cyclo(A[NMeL]L[Gly(E-crotyl)][Trp(1-CMe2(2S-oxiranyl))][NMeL][Tyr(3-NO2)])) | > 10 | 1
10 | C=CC(C)(C)n1cc(C[C@@H]2NC(=O)[C@H](C/C=C/C)NC(=O)[C@H](CC(C)C)NC(=O)[C@H](C[C@H](C)CO)N(C)C(=O)[C@H](C)NC(=O)[C@H](Cc3ccc(O)c([N+](=O)[O-])c3)NC(=O)[C@H](CC(C)C)N(C)C2=O)c2ccccc21 (cyclo(A[X2]L[Gly(E-crotyl)][Trp(1-(1,1-Me2-allyl))][NMeL][Tyr(3-NO2)])) | > 10 | 9.6
11 | C=CC(C)(C)n1cc(C[C@@H]2NC(=O)[C@H](C/C=C/C)NC(=O)[C@H](CC(C)C)NC(=O)[C@H](CC(C)C)N(C)C(=O)[C@H](C)NC(=O)[C@H](Cc3ccc(O)c([N+](=O)[O-])c3)NC(=O)[C@H](CC(C)C)N(C)C2=O)c2ccccc21 (cyclo(A[NMeL]L[Gly(E-crotyl)][Trp(1-(1,1-Me2-allyl))][NMeL][Tyr(3-NO2)])) | > 10 | 4.5
12 | CO[C@H]1/C=C/O[C@@]2(C)Oc3c(C)c(O)c4c(O)c(c(/C=N/N5CCN(C)CC5)c(O)c4c3C2=O)NC(=O)/C(C)=C\C=C\[C@H](C)[C@H](O)[C@@H](C)[C@@H](O)[C@@H](C)[C@H](OC(C)=O)[C@@H]1C [RIFAMPIN] | 0.24 | 0.12
